According to ChEMBL document CHEMBL5385951, “Accraspiroketides A-B, Phenylnaphthacenoid-Derived Polyketides with Unprecedented [6 + 6+6 + 6] + [5 + 5] Spiro-Architecture” (2024):
Converted amounts (≈) assume the structure as drawn.

Legend:
Type in all cases: functional
Staphylococcus aureus = assay: Antibacterial activity against Staphylococcus aureus ATCC 25923 assessed as inhibition of bacterial growth incubated for 24 hrs by broth microdilution method
Enterococcus faecalis = assay: Antibacterial activity against Enterococcus faecalis ATCC 29212 assessed as inhibition of bacterial growth incubated for 24 hrs by broth microdilution method
Enterococcus faecium [1] = assay: Antibacterial activity against Enterococcus faecium clinical isolate K59-68 assessed as inhibition of bacterial growth incubated for 24 hrs by broth microdilution method
Outline: (§1)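 Broth microdilution per published protocols (CLSI dilution method for aerobically growing bacteria). E. faecium strains K59-68 and K60-39 are clonal complex 17 sub-cluster clinical bloodstream isolates from patients at University Hospital of North Norway. Ampicillin served as positive control and DMSO as negative control. MIC was determined from triplicate assays.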

Enterococcus faecium [2] = assay: Antibacterial activity against Enterococcus faecium clinical isolate K60-39 assessed as inhibition of bacterial growth incubated for 24 hrs by broth microdilution method; outline: as §1

Row | MIC (Staphylococcus aureus) | MIC (Enterococcus faecalis) | MIC (Enterococcus faecium [1]) | MIC (Enterococcus faecium [2]) | Compound
1 | 3.1 µg/mL (≈ 5.4 µM) | 3.1 µg/mL (≈ 5.4 µM) | 1.5 µg/mL (≈ 2.61 µM) | 4 µg/mL (≈ 6.97 µM) | COc1cc2c(c(O)c1Cl)C(=O)c1c(cc3cc(O)cc4c3c1O[C@@]41C(C)=C(C(=O)O)C(Cl)=C1Cl)C2(C)C
2 | 6.3 µg/mL (≈ 10.4 µM) | 3.1 µg/mL (≈ 5.1 µM) | 1.5 µg/mL (≈ 2.47 µM) | 4.7 µg/mL (≈ 7.73 µM) | COc1cc2c(c(O)c1Cl)C(=O)c1c(cc3c(Cl)c(O)cc4c3c1O[C@@]41C(C)=C(C(=O)O)C(Cl)=C1Cl)C2(C)C

Row | Compound | MIC (Staphylococcus aureus) | MIC (Enterococcus faecalis) | MIC (Enterococcus faecium [1]) | MIC (Enterococcus faecium [2])
3 | CC1(C)S[C@@H]2[C@H](NC(=O)[C@H](N)c3ccccc3)C(=O)N2[C@H]1C(=O)O [AMPICILLIN] | 0.5 µg/mL (≈ 1.43 µM) | 1 µg/mL (≈ 2.86 µM) | 1.5 µg/mL (≈ 4.29 µM) | 25 µg/mL (≈ 71.5 µM)
